Type in all cases: functional
The test system of test [1] is Mycobacterium tuberculosis. Nature of the test: Antimycobacterial activity against multidrug-resistant Mycobacterium tuberculosis 357/2005 after 14 days by micromethod. The following applies: 357/2005, 336 h. The method, boiled down: (§1)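 Clinical MDR/XDR M. tuberculosis strains, all resistant to INH, RIF, rifabutine and streptomycin, some with further resistances. Tested by the MIC micromethod across a concentration series descending from 1000.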

Test [2] deals with Mycobacterium tuberculosis. Briefly: Antimycobacterial activity against multidrug-resistant Mycobacterium tuberculosis 357/2005 after 21 days by micromethod. The following applies: 357/2005, 504 h. In outline:
as §1

The test system of test [3] is Mycobacterium tuberculosis. Nature of the test: Antimycobacterial activity against multidrug-resistant Mycobacterium tuberculosis 53/2009 after 14 days by micromethod. The following applies: 53/2009, 336 h. The method, boiled down:
as §1

Test [4] has as its system Mycobacterium tuberculosis. Nature of the test: Antimycobacterial activity against multidrug-resistant Mycobacterium tuberculosis 53/2009 after 21 days by micromethod. The following applies: 53/2009, 504 h. In outline: (§2)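 MDR M. tuberculosis strains, all resistant to INH, RIF, rifabutine and streptomycin (9449/2007 to these four). Micromethod with compounds added as DMSO solutions in a twofold series from 1000 μmol/L downward; lowest level used 1 μmol/L. Incubated at 37 °C and read at 14 and 21 days; MIC is the lowest concentration giving growth inhibition.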

Test [5] concerns Mycobacterium tuberculosis. Nature of the test: Antimycobacterial activity against extensively drug resistant Mycobacterium tuberculosis Praha 1 after 14 days by micromethod. The following applies: Praha 1, 336 h. The method, boiled down: as §1
The subject of test [6] is Mycobacterium tuberculosis. Nature of the test: Antimycobacterial activity against extensively drug resistant Mycobacterium tuberculosis Praha 1 after 21 days by micromethod. The following applies: Praha 1, 504 h. In outline:
as §1

Test [7] relates to Mycobacterium tuberculosis. Nature of the test: Antimycobacterial activity against extensively drug resistant Mycobacterium tuberculosis Praha 131 after 14 days by micromethod. The following applies: Praha 131, 336 h. The method, boiled down:
as §1

The subject of test [8] is Mycobacterium tuberculosis. Briefly: Antimycobacterial activity against extensively drug resistant Mycobacterium tuberculosis Praha 131 after 21 days by micromethod. The following applies: Praha 131, 504 h. The method, boiled down: as §1
The subject of test [9] is Mycobacterium tuberculosis. Briefly: Antimycobacterial activity against multidrug-resistant Mycobacterium tuberculosis 362/1998 after 14 days by micromethod. The following applies: 362/199, 336 h. The method, boiled down:
as §1

In test [10] the test system is Mycobacterium tuberculosis. Briefly: Antimycobacterial activity against multidrug-resistant Mycobacterium tuberculosis 362/1998 after 21 days by micromethod. The following applies: 362/1998, 504 h. In outline: as §1
Test [11] has as its system Mycobacterium tuberculosis. Nature of the test: Antimycobacterial activity against multidrug-resistant Mycobacterium tuberculosis 9449/2007 after 14 days by micromethod. The following applies: 9449/2007, 336 h. In outline: as §2
Test [12] has as its system Mycobacterium tuberculosis. Briefly: Antimycobacterial activity against multidrug-resistant Mycobacterium tuberculosis 9449/2007 after 21 days by micromethod. The following applies: 9449/2007, 504 h. In outline: as §2
Test [13] in a line: Selectivity index, ratio of IC50 for human PBMC to MIC for multidrug-resistant Mycobacterium tuberculosis 357/2005. The method, boiled down: (§3)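 SI = PBMC IC50 (MTT cytotoxicity) divided by the MIC against the named M. tuberculosis strain. MIC taken after 14 days of incubation at 37 °C by the micromethod.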
Test [14] is described as follows: Selectivity index, ratio of IC50 for human PBMC to MIC for multidrug-resistant Mycobacterium tuberculosis 53/2009. In outline:
as §3

Test [15] in a line: Selectivity index, ratio of IC50 for human PBMC to MIC for multidrug-resistant Mycobacterium tuberculosis 362/1998. In outline:
as §3

Test [16] can be described thus: Selectivity index, ratio of IC50 for human PBMC to MIC for multidrug-resistant Mycobacterium tuberculosis 9449/2007. The method, boiled down:
as §3

In brackets after ≈: the same amount, converted by molar mass.

On to `NNC(=O)c1ccncc1` [ISONIAZID], for which the MIC in test [1], in test [2], in test [3], in test [4], in test [5] and in test [6] was 14.6 µM (≈ 2 µg/mL) each time. Further, the MIC (in general, the least concentration at which growth counts as inhibited) in [7] was determined as 14.6 µM (≈ 2 µg/mL); in test [8] it was 14.6 µM (≈ 2 µg/mL); in test [9] it was 14.6 µM (≈ 2 µg/mL); in test [10], 14.6 µM (≈ 2 µg/mL); in test [11], 58.3 µM (≈ 8 µg/mL); in test [12], 58.3 µM (≈ 8 µg/mL).
Take `CC(=O)N[C@@H](Cc1ccccc1)C(=O)Oc1ccc(Cl)cc1C(=O)Nc1ccc(C(F)(F)F)cc1`: the “Selectivity Index” value in test [13], in [14], in test [15] and in test [16] was 6.1 throughout. For the same compound, the MIC in test [1] turned out to be 1 µM (≈ 0.505 µg/mL); in test [2], 2 µM (≈ 1.01 µg/mL); in test [3], 1 µM (≈ 0.505 µg/mL); in test [4], 1 µM (≈ 0.505 µg/mL); in [5], 1 µM (≈ 0.505 µg/mL); in [6], 2 µM (≈ 1.01 µg/mL). The MIC in [7] was determined as 1 µM (≈ 0.505 µg/mL); in [8] it was 2 µM (≈ 1.01 µg/mL); in test [9] it was 1 µM (≈ 0.505 µg/mL); in test [10] it was 1 µM (≈ 0.505 µg/mL); in [11], 2 µM (≈ 1.01 µg/mL); in test [12], 2 µM (≈ 1.01 µg/mL).
For the compound `CC(=O)N[C@@H](Cc1ccccc1)C(=O)Oc1ccc(Br)cc1C(=O)Nc1ccc(C(F)(F)F)cc1`, the “Selectivity Index” value in test [13], in [14], in test [15] and in [16] was 24.1 throughout. The MIC in [1] was 2 µM (≈ 1.1 µg/mL); in [2] it was 2 µM (≈ 1.1 µg/mL); in test [3], 1 µM (≈ 0.549 µg/mL); in [4], 2 µM (≈ 1.1 µg/mL); in [5] it was 1 µM (≈ 0.549 µg/mL); in test [6], 2 µM (≈ 1.1 µg/mL). Further, the minimal inhibitory concentration (MIC) in test [7] came out at 2 µM (≈ 1.1 µg/mL); in test [8], 2 µM (≈ 1.1 µg/mL); in [9] it was 1 µM (≈ 0.549 µg/mL); in test [10], 1 µM (≈ 0.549 µg/mL); in test [11] it was 1 µM (≈ 0.549 µg/mL); in test [12], 2 µM (≈ 1.1 µg/mL).
As for `CC(=O)N[C@@H](Cc1ccccc1)C(=O)Oc1ccc(Cl)cc1C(=O)Nc1ccc(Cl)c(Cl)c1`, the “Selectivity Index” value in [13], in test [14], in test [15] and in test [16] was 22 in each case. The minimum inhibitory concentration (MIC) was 2 µM (≈ 1.01 µg/mL) in test [1]; 2 µM (≈ 1.01 µg/mL) in test [2]; 1 µM (≈ 0.506 µg/mL) in [3]; 2 µM (≈ 1.01 µg/mL) in [4]; 1 µM (≈ 0.506 µg/mL) in [5]; 2 µM (≈ 1.01 µg/mL) in test [6]. In addition, the MIC was 2 µM (≈ 1.01 µg/mL) in test [7]; 2 µM (≈ 1.01 µg/mL) in [8]; 1 µM (≈ 0.506 µg/mL) in test [9]; 2 µM (≈ 1.01 µg/mL) in [10]; 2 µM (≈ 1.01 µg/mL) in test [11]; 4 µM (≈ 2.02 µg/mL) in [12].

These data come from ChEMBL document CHEMBL1629494, “New amino acid esters of salicylanilides active against MDR-TB and other microbes” (Eur J Med Chem, 2010).
